According to ChEMBL document CHEMBL4689842, “EUbOPEN Chemogenomics Library wave 1” (2021):

Test system: U2OS
Assay: Multiplex assay against U2OS
Assay type: toxicity, cell-based
Conditions: human
Summary of the method: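 Live cells were stained at seeding with Hoechst33342, BioTracker Green Microtubule Cytoskeleton Dye, MitoTracker Red and Annexin V Alexa Fluor 680, then imaged on a CQ1 microscope at 37°C and 5% CO2 after compound addition. CellPathfinder machine-learning gating split cells into Hoechst high-intensity objects or normal cells. Normal cells were split into healthy, pyknosed or fragmented nuclei, and pyknosed cells into mitotic or apoptotic. Tubulin, mitochondrial-mass and membrane-permeability phenotypes are per cents of healthy-nucleus cells.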

[1] = 12 h, 1 µM, compound concentration 1 uM, replicate 1
[2] = 12 h, 1 µM, compound concentration 1 uM, replicate 2
[3] = 12 h, 10 µM, compound concentration 10 uM, replicate 1
[4] = 12 h, 10 µM, compound concentration 10 uM, replicate 2
[5] = 24 h, 1 µM, compound concentration 1 uM, replicate 1
[6] = 24 h, 1 µM, compound concentration 1 uM, replicate 2
[7] = 24 h, 10 µM, compound concentration 10 uM, replicate 1
[8] = 24 h, 10 µM, compound concentration 10 uM, replicate 2

Structure (SMILES): C=CCn1c(=O)c2cnc(Nc3ccc(N4CCN(C)CC4)cc3)nc2n1-c1cccc(C(C)(C)O)n1 [ADAVOSERTIB]
- Population Apoptotic (%) [1]: 43%
- Population Fragmented Nuclei (%) [1]: 11%
- Population Healthy Nuclei (%) [1]: 60%
- Population Hoechst High Intensity Objects (%) [1]: 3%
- Population Membrane Permeable-Phenotype (%) [1]: 23%
- Population Mitochondria Different-Phenotype (%) [1]: 15%
- Population Mitotic Cells (%) [1]: 56%
- Population Normal (%) [1]: 96%
- Population Pyknosed Nuclei (%) [1]: 27%
- Population Tubulin-Different-Phenotype (%) [1]: 21%
- Total Cell Count [1]: 153
- Population Apoptotic (%) [2]: 12%
- Population Fragmented Nuclei (%) [2]: 16%
- Population Healthy Nuclei (%) [2]: 62%
- Population Hoechst High Intensity Objects (%) [2]: 5%
- Population Membrane Permeable-Phenotype (%) [2]: 13%
- Population Mitochondria Different-Phenotype (%) [2]: 5%
- Population Mitotic Cells (%) [2]: 87%
- Population Normal (%) [2]: 94%
- Population Pyknosed Nuclei (%) [2]: 21%
- Population Tubulin-Different-Phenotype (%) [2]: 23%
- Total Cell Count [2]: 165
- Population Apoptotic (%) [3]: 40%
- Population Fragmented Nuclei (%) [3]: 25%
- Population Healthy Nuclei (%) [3]: 13%
- Population Hoechst High Intensity Objects (%) [3]: 8%
- Population Membrane Permeable-Phenotype (%) [3]: 42%
- Population Mitochondria Different-Phenotype (%) [3]: 47%
- Population Mitotic Cells (%) [3]: 59%
- Population Normal (%) [3]: 91%
- Population Pyknosed Nuclei (%) [3]: 60%
- Population Tubulin-Different-Phenotype (%) [3]: 80%
- Total Cell Count [3]: 167
- Population Apoptotic (%) [4]: 44%
- Population Fragmented Nuclei (%) [4]: 22%
- Population Healthy Nuclei (%) [4]: 14%
- Population Hoechst High Intensity Objects (%) [4]: 28%
- Population Membrane Permeable-Phenotype (%) [4]: 37%
- Population Mitochondria Different-Phenotype (%) [4]: 62%
- Population Mitotic Cells (%) [4]: 55%
- Population Normal (%) [4]: 71%
- Population Pyknosed Nuclei (%) [4]: 62%
- Population Tubulin-Different-Phenotype (%) [4]: 75%
- Total Cell Count [4]: 76
- Population Apoptotic (%) [5]: 62%
- Population Fragmented Nuclei (%) [5]: 20%
- Population Healthy Nuclei (%) [5]: 41%
- Population Hoechst High Intensity Objects (%) [5]: 8%
- Population Membrane Permeable-Phenotype (%) [5]: 30%
- Population Mitochondria Different-Phenotype (%) [5]: 25%
- Population Mitotic Cells (%) [5]: 37%
- Population Normal (%) [5]: 91%
- Population Pyknosed Nuclei (%) [5]: 38%
- Population Tubulin-Different-Phenotype (%) [5]: 38%
- Total Cell Count [5]: 155
- Population Apoptotic (%) [6]: 50%
- Population Fragmented Nuclei (%) [6]: 22%
- Population Healthy Nuclei (%) [6]: 51%
- Population Hoechst High Intensity Objects (%) [6]: 9%
- Population Membrane Permeable-Phenotype (%) [6]: 21%
- Population Mitochondria Different-Phenotype (%) [6]: 26%
- Population Mitotic Cells (%) [6]: 50%
- Population Normal (%) [6]: 90%
- Population Pyknosed Nuclei (%) [6]: 26%
- Population Tubulin-Different-Phenotype (%) [6]: 31%
- Total Cell Count [6]: 149
- Population Apoptotic (%) [7]: 64%
- Population Fragmented Nuclei (%) [7]: 36%
- Population Healthy Nuclei (%) [7]: 11%
- Population Hoechst High Intensity Objects (%) [7]: 13%
- Population Membrane Permeable-Phenotype (%) [7]: 76%
- Population Mitochondria Different-Phenotype (%) [7]: 82%
- Population Mitotic Cells (%) [7]: 35%
- Population Normal (%) [7]: 86%
- Population Pyknosed Nuclei (%) [7]: 51%
- Population Tubulin-Different-Phenotype (%) [7]: 88%
- Total Cell Count [7]: 165
- Population Apoptotic (%) [8]: 68%
- Population Fragmented Nuclei (%) [8]: 42%
- Population Healthy Nuclei (%) [8]: 15%
- Population Hoechst High Intensity Objects (%) [8]: 22%
- Population Membrane Permeable-Phenotype (%) [8]: 75%
- Population Mitochondria Different-Phenotype (%) [8]: 62%
- Population Mitotic Cells (%) [8]: 31%
- Population Normal (%) [8]: 77%
- Population Pyknosed Nuclei (%) [8]: 42%
- Population Tubulin-Different-Phenotype (%) [8]: 75%
- Total Cell Count [8]: 67

Structure (SMILES): CCCS(=O)(=O)Nc1ccc(F)c(C(=O)c2c[nH]c3ncc(Cl)cc23)c1F [PLX-4720]
- Population Apoptotic (%) [1]: 55%
- Population Fragmented Nuclei (%) [1]: 6%
- Population Healthy Nuclei (%) [1]: 88%
- Population Hoechst High Intensity Objects (%) [1]: 2%
- Population Membrane Permeable-Phenotype (%) [1]: 14%
- Population Mitochondria Different-Phenotype (%) [1]: 21%
- Population Mitotic Cells (%) [1]: 44%
- Population Normal (%) [1]: 97%
- Population Pyknosed Nuclei (%) [1]: 5%
- Population Tubulin-Different-Phenotype (%) [1]: 26%
- Total Cell Count [1]: 145
- Population Apoptotic (%) [2]: 33%
- Population Fragmented Nuclei (%) [2]: 7%
- Population Healthy Nuclei (%) [2]: 89%
- Population Hoechst High Intensity Objects (%) [2]: 15%
- Population Membrane Permeable-Phenotype (%) [2]: 12%
- Population Mitochondria Different-Phenotype (%) [2]: 24%
- Population Mitotic Cells (%) [2]: 66%
- Population Normal (%) [2]: 84%
- Population Pyknosed Nuclei (%) [2]: 3%
- Population Tubulin-Different-Phenotype (%) [2]: 28%
- Total Cell Count [2]: 153
- Population Apoptotic (%) [3]: 50%
- Population Healthy Nuclei (%) [3]: 89%
- Population Hoechst High Intensity Objects (%) [3]: 3%
- Population Membrane Permeable-Phenotype (%) [3]: 8%
- Population Mitochondria Different-Phenotype (%) [3]: 30%
- Population Mitotic Cells (%) [3]: 50%
- Population Normal (%) [3]: 96%
- Population Pyknosed Nuclei (%) [3]: 4%
- Population Tubulin-Different-Phenotype (%) [3]: 26%
- Total Cell Count [3]: 164
- Population Apoptotic (%) [4]: 0%
- Population Fragmented Nuclei (%) [4]: 6%
- Population Healthy Nuclei (%) [4]: 88%
- Population Hoechst High Intensity Objects (%) [4]: 9%
- Population Membrane Permeable-Phenotype (%) [4]: 11%
- Population Mitochondria Different-Phenotype (%) [4]: 31%
- Population Mitotic Cells (%) [4]: 100%
- Population Normal (%) [4]: 90%
- Population Pyknosed Nuclei (%) [4]: 5%
- Population Tubulin-Different-Phenotype (%) [4]: 23%
- Total Cell Count [4]: 101
- Population Apoptotic (%) [5]: 43%
- Population Fragmented Nuclei (%) [5]: 5%
- Population Healthy Nuclei (%) [5]: 86%
- Population Hoechst High Intensity Objects (%) [5]: 3%
- Population Membrane Permeable-Phenotype (%) [5]: 16%
- Population Mitochondria Different-Phenotype (%) [5]: 26%
- Population Mitotic Cells (%) [5]: 56%
- Population Normal (%) [5]: 96%
- Population Pyknosed Nuclei (%) [5]: 7%
- Population Tubulin-Different-Phenotype (%) [5]: 22%
- Total Cell Count [5]: 201
- Population Apoptotic (%) [6]: 11%
- Population Fragmented Nuclei (%) [6]: 3%
- Population Healthy Nuclei (%) [6]: 88%
- Population Hoechst High Intensity Objects (%) [6]: 11%
- Population Membrane Permeable-Phenotype (%) [6]: 9%
- Population Mitochondria Different-Phenotype (%) [6]: 25%
- Population Mitotic Cells (%) [6]: 88%
- Population Normal (%) [6]: 88%
- Population Pyknosed Nuclei (%) [6]: 8%
- Population Tubulin-Different-Phenotype (%) [6]: 23%
- Total Cell Count [6]: 198
- Population Apoptotic (%) [7]: 20%
- Population Fragmented Nuclei (%) [7]: 2%
- Population Healthy Nuclei (%) [7]: 92%
- Population Hoechst High Intensity Objects (%) [7]: 2%
- Population Membrane Permeable-Phenotype (%) [7]: 5%
- Population Mitochondria Different-Phenotype (%) [7]: 32%
- Population Mitotic Cells (%) [7]: 80%
- Population Normal (%) [7]: 97%
- Population Pyknosed Nuclei (%) [7]: 5%
- Population Tubulin-Different-Phenotype (%) [7]: 24%
- Total Cell Count [7]: 152
- Population Apoptotic (%) [8]: 57%
- Population Fragmented Nuclei (%) [8]: 4%
- Population Healthy Nuclei (%) [8]: 91%
- Population Hoechst High Intensity Objects (%) [8]: 7%
- Population Membrane Permeable-Phenotype (%) [8]: 7%
- Population Mitochondria Different-Phenotype (%) [8]: 38%
- Population Mitotic Cells (%) [8]: 42%
- Population Normal (%) [8]: 92%
- Population Pyknosed Nuclei (%) [8]: 3%
- Population Tubulin-Different-Phenotype (%) [8]: 32%
- Total Cell Count [8]: 93
